Screening data: PubChem, several laboratories
Rows were chosen to be rich in hits. Some 1.7% of all compounds tested hit in one or more screens of this group.
STEP inh – STEP (human) phosphatase inhibition; recombinant STEP, OMFP fluorogenic substrate, fluorescence; 360,000 compounds, 0.25% hits; inhibition, % at 20 µM; AID 588621; P54829;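 active = inhibition at 20 µM, scaled per plate between control wells, above about 37%, limit read from the data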;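 note: 0% = DMSO with enzyme and substrate and 100% = substrate only without enzyme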
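Assay system: isolated STEP enzyme / Timing: 20 min at room temperature, dark / Doses: 20 µM, 1% DMSO / Technique: fluorescence intensity, excitation 480 nm, emission 540 nm / Reagent: fluorogenic phosphatase substrate OMFP at 25 µM final / Measure: percent inhibition scaled to no-enzyme and uninhibited-enzyme controls, plate-pattern corrected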
Scp-1 inhibitor – Scp-1 (human) phosphatase inhibition. Q9GZU7. Recombinant Scp1, phosphopeptide, malachite green phosphate absorbance. inhibition, % at 20 µM. 340,000 compounds, 0.88% hits. AID 493091;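 active = inhibition above about 50% at 20 µM, limit read from the data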;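 note: plate controls were DMSO wells with enzyme for no effect and wells lacking enzyme for full effect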
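Assay system: SCP-1 catalytic fragment, aa 76-261 | Buffer or medium: Tris acetate buffer pH 5.5 with MgCl2 and Tween-20 | Compound: One concentration, 20 µM, with 1.0% DMSO | Also added: Phospho 17-mer peptide substrate | Signal: Absorbance at 630 nm | Incubation: 45 min enzyme reaction at room temperature | Measure: % inhibition of SCP-1 phosphate liberation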
SUMO1 PPI mod – alters human SUMO1 binding to SIM partners. P63165. SUMO1 binding to a labelled peptide, TR-FRET, 1 h. inhibition, % at 20 µM. 360,000 compounds, 0.33% hits. AID 602429; in the data active = inhibition above about 37%
Pemphigus Ab inh – human desmoglein-3 autoantibody binding inhibition. DSG3-coupled beads, scFv-anti-DSG3-GFP binding, flow cytometry; hits give low values. 310,000 compounds, 0.48% hits. P32926. binding (percent of control), % at 10 µM. AID 588358;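 active = binding more than 3 SD below its plate's average and above zero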;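 note: hits lower antibody fragment binding to DSG3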
Target sequence (P32926 whole entry, looked up, the tested form may be a part): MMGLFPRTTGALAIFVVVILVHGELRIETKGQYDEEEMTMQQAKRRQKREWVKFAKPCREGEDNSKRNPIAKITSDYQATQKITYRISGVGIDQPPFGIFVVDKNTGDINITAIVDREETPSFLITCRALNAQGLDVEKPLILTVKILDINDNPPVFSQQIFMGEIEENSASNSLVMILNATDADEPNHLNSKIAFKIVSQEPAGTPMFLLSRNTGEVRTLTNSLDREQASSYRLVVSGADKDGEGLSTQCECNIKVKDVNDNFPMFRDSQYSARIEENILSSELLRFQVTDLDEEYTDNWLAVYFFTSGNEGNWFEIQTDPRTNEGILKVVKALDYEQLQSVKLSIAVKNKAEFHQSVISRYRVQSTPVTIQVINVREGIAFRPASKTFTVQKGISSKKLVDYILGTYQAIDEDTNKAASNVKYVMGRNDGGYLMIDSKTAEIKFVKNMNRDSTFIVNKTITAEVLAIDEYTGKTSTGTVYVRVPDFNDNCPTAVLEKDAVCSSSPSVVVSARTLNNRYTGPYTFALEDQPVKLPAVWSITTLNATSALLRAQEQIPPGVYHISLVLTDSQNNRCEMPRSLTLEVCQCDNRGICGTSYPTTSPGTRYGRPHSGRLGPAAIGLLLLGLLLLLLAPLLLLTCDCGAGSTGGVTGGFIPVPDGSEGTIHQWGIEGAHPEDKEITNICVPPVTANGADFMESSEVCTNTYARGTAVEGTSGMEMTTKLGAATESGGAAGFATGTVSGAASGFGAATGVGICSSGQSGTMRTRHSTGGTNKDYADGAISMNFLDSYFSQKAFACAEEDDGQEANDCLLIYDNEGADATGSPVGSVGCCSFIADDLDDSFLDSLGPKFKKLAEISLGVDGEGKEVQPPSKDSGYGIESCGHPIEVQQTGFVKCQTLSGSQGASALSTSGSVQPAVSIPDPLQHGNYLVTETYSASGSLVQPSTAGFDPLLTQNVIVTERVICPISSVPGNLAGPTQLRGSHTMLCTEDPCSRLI
LMPTP inh – LMPTP (human) inhibition. P24666. recombinant LMPTP-A, OMFP fluorogenic substrate, fluorescence intensity. inhibition, % at 20 µM. 360,000 compounds, 0.22% hits;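 active = compounds that cut the enzyme signal by at least half of the control window in the single-dose screen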;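 note: plate controls were DMSO wells with enzyme plus substrate for no effect and substrate without enzyme for full effect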
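Buffer or medium: Bis-Tris pH 6.0, DTT, detergent; Assay system: LMPTP-A enzyme; Quantity: 0.625 nM enzyme; Detection: endpoint fluorescence intensity; Times: 50 min dark incubation at room temperature; Controls: substrate-only low control, DMSO enzyme-plus-substrate high control; Doses: single 20 µM dose; Read-out: percent inhibition versus substrate-only and uninhibited controls; Reagent: 400 µM OMFP.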
Scp1 confirm – confirmation of human Scp-1 phosphatase inhibitors; shares compounds with Scp-1 inhibitor; recombinant SCP-1 catalytic domain, phosphate release, malachite green absorbance; inhibition, % at 20 µM; 2,500 compounds, 61% hits;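 note: plate controls were DMSO with enzyme for no effect and buffer wells lacking enzyme for full effect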
Scp-1 MG ctr – colorimetric interference in Scp-1 counter-screen; shares compounds with Scp-1 inhibitor; Colorimetric interference counterscreen, malachite green absorbance 630 nm; apparent inhibition (interference), % at 20 µM; 2,500 tested, under 10 active; AID 540313;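 note: compounds added after enzyme reaction finished so only phosphate colour detection is probed; plate controls were DMSO wells with completed Scp-1 reaction for no effect and substrate wells lacking enzyme for full effect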
Scp1 DSF – Scp-1 (human) binding by thermal shift; shares compounds with Scp-1 inhibitor; Recombinant SCP1, Sypro Orange thermal shift Tm; thermal shift relative to vanadate control, % at 40 µM; 1,500 compounds, 25% hits; AID 540329;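 active = substances whose mean melting-temperature shift, as a percentage of the reference inhibitor's shift, reaches about 5.3%, limit read from the data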;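 note: 0% = Tm of DMSO wells and 100% = Tm with sodium orthovanadate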
STEP inh conf – confirmation of human STEP phosphatase inhibitors. inhibition, % at 20 µM. 520 compounds, 32% hits. shares compounds with STEP inh. recombinant STEP, OMFP fluorogenic substrate, fluorescence; call rule not given here;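 note: 0% = enzyme with substrate plus DMSO and 100% = substrate without enzyme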
Active calls of the source: *; nt = no result given; ! = not confirmed by another sample.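 Rule for the calls, unless noted: active = inhibition of at least 30% at 20 µM; inactive = the rest.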

SMILES	STEP inh	Scp-1 inhibitor	SUMO1 PPI mod	Pemphigus Ab inh	LMPTP inh	Scp1 confirm	Scp-1 MG ctr	Scp1 DSF	others
COc1ccc(-c2nc3ccccc3c(=O)n2-c2ccc(OC)cc2)cc1	4	-7	5	107	-1	nt	nt	nt
CCOC(=O)c1c(NS(=O)(=O)c2ccccc2)n(CCCOC)c2nc3ccccc3nc12	0	3	43*	82	11	nt	nt	nt
CN(C)CC(C(=O)Cc1ccccc1)c1ccccc1 (configuration not stated)	0	-2	4	93	-1	nt	nt	nt
C[N+]12CCC(CC1)C(=C(c1ccccc1)c1ccccc1)C2	-3	94*	-3	135	0	78*	-20	-17
CC(C)(C)N1CC(C(=O)c2ccccc2)C1c1ccccc1 (configuration not stated)	2	5	-4	nt	1	nt	nt	nt
Cc1nc(N2CCN(Cc3ccc4c(c3)OCO4)CC2)[nH]c(=O)c1C	-1	-7	-5	95	-1	nt	nt	nt
CCOC(=O)C1CCN(/C=C2/C(=O)NC(=O)N(Cc3ccco3)C2=O)CC1	6	66*	11	106	2	nt	nt	nt
Brc1ccc(-[n+]2c(-c3ccccc3)cc(-c3ccccc3)cc2-c2ccccc2)cc1	4	17	-24	104	4	nt	nt	nt
C[C@]12CCC3C(CC[C@H]4C[C@@H](O)CC[C@]34C)[C@H]1C=CC2=O (some centres not stated)	-2	56*	1	91	1	-18	-18	nt
C[N+]1(C)C2CCC1CC(OC(=O)c1c[nH]c3ccccc13)C2 (configuration not stated)	3	54*	2	93	1	-6	-16	nt
CCN(CC)c1ccc(N=Cc2c(O)n(Cc3ccco3)c(=O)[nH]c2=O)cc1	-8	-11	-4	nt	-2	nt	nt	nt
CN(C)c1ccc2c(c1)N=C(c1ccco1)OP2(=S)N1CCOCC1 (configuration not stated)	36*	8	1	99	5	nt	nt	nt	STEP inh conf=12
COc1cc2c(cc1OC)C(C1c3cc4c(cc3CCN1C)OCO4)OC2=O (configuration not stated)	2	-5	5	107	2	nt	nt	nt
Cc1cc(/C=C2\C(=O)NC(=O)N(Cc3ccco3)C2=O)c(C)n1-c1ccc(C(=O)O)cc1	8	61*	9	86	10	nt	nt	nt
CC1Oc2cc3c(-c4c(O)cc(O)c5c(O)c6c(cc45)OC(C)C(C)C6=O)c(O)cc(O)c3c(O)c2C(=O)C1C (configuration not stated)	5	10	43*	nt	13	nt	nt	nt
COC(=O)C1=C(c2ccc(OCc3ccccc3)cc2)C[C@@H]2CC[C@H]1N2C(=O)NCc1ccc([N+](=O)[O-])cc1	6	68*	5	104	9	-32	-28	nt
CNC(=O)OCc1n(C)cc[n+]1C	-3	55*	4	98	-4	11	-1	nt
Cc1ccc(S(=O)(=O)Cc2ccc(C(=O)N3CCC4(CC3)OCCO4)o2)cc1	4	57*	0	88	-1	52*	-8	1
O=C1NC(=O)C(=Cc2ccc(Sc3ccccc3)o2)C(=O)N1	1	17	0	96	-1	nt	nt	nt
COc1ccc(NC2Oc3cc4c(cc3C(c3cc(OC)c(OC)c(OC)c3)C2C)OCO4)cc1 (configuration not stated)	0	-3	4	94	0	nt	nt	nt
Cn1cccc1/C=C1\C(=O)NC(=O)N(Cc2ccco2)C1=O	56*	80*	15	88	41	45*	-23	8.1*
CC[N+](C)(CC)CCCOC(=O)C(O)(c1ccccc1)C1CCCCC1 (configuration not stated)	-2	102*	3	114	-2	79*	-19	-5
Cc1ccc(N2C(=O)NC(=O)/C(=C\c3cc(C)n(-c4ccc(C(=O)O)cc4)c3C)C2=O)cc1	3	1	-7	96	0	nt	nt	nt
Cc1ccc(CS(=O)(=O)Cc2ccc(C(=O)N3CCC4(CC3)OCCO4)o2)cc1	2	0	5	98	-1	nt	nt	nt
O=C1NC(=S)NC(=O)C1=Cc1ccc(OCC(=O)N2CCCC2)cc1	1	51*	11	nt	0	51*	-10	-13
SMILES	STEP inh	Scp-1 inhibitor	SUMO1 PPI mod	Pemphigus Ab inh	LMPTP inh	Scp1 confirm	Scp-1 MG ctr	Scp1 DSF	others
CC(=O)Nc1ccc(OCCF)cc1	-2	1	0	101	-1	nt	nt	nt
CC12CCC3C(CCC4CC(=O)C(C(O)C(F)(F)F)CC43C)C1CCC2O (configuration not stated)	0	-10	-5	114	0	nt	nt	nt
COc1ccc2c(c1)NP(=S)(c1ccccc1)N2C (configuration not stated)	-4	-7	2	92	1	nt	nt	nt
O=C1NC(=O)N(c2ccccc2)C(=O)/C1=C/C=C/c1ccco1	5	26	2	89	0	nt	nt	nt
COc1ccc(C(c2nnnn2C2CCCC2)N2CCC3(CC2)C(=O)NCN3c2ccccc2)cc1 (configuration not stated)	1	nt	2	nt	1	nt	nt	nt
O=c1[nH]c(O)c(/C=C2/C=CC(c3cc(Cl)ccc3Cl)=N2)c(=O)[nH]1	0	-7	57*	94	46	25	-20	nt
COc1ccc(CN2CCNCC2)c(OC)c1OC	-3	99*!	-2	107	-4	95*	-10	-14
CN(C)c1ccc(CCN2CCOCC2)cc1	-1	-3	3	106	0	nt	nt	nt
C=CCn1c(O)c(/C=N/N2CCCCC2c2cccnc2)c(=O)[nH]c1=S (configuration not stated)	42*	-6	-2	99	-2	nt	nt	nt	STEP inh conf=-1
CCNC(=O)NC(=O)C(C)OC(=O)c1c(C)nn(Cc2ccccc2Cl)c1Cl (configuration not stated)	-9	-5	-2	100	1	nt	nt	nt
